# MPTP block: mitochondrial permeability transition pore inhibitors, primary screen, biochemical, isolated mouse mitochondria, absorbance; Ca2+ swelling absorbance, 30 min; AID 602449, 2012; actives 1.4% (n = 360,000); inhibition, % at 10 µM;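 active = inhibition of 50% or more, scaled per plate between neutral and stimulator controls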;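 note: 0% = DMSO wells given calcium and 100% = 1 mM EGTA wells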
# SENP1 inh: human SENP1 catalytic domain inhibitors, primary screen, biochemical, FRET, uHTS; inhibition, % at 10 µM; recombinant SENP1 catalytic domain, CyPet-SUMO1-YPet FRET cleavage; Sentrin-specific protease 1 (Homo sapiens), Q9P0U3; actives 0.21% (n = 360,000); AID 624204, 2012;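 active = inhibition at least 30% at 10 µM, raw YFP signal under a set limit, fluorescence ratio 0.5 to 1.5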;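 note: 0% = enzyme with DMSO and 100% = no enzyme wells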
# Target sequence (Q9P0U3 419-644 limits assumed): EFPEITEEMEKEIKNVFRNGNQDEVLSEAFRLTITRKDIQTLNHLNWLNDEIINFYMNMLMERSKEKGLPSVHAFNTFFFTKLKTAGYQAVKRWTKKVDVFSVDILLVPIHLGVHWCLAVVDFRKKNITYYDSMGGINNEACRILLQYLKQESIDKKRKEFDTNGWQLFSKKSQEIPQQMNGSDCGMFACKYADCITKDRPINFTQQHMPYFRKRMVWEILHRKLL
#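 Assay system: hSENP1 catalytic domain, recombinant. Amount: SENP1 enzyme, 20 pM final. Schedule: 50 min reaction, RT, dark. Technique: FRET, CFP and YFP emission. Control set: no-enzyme wells low, DMSO-plus-enzyme wells high control.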
# NR3A LBD binder: binders of NR3A ligand-binding domain, primary screen, biophysical, differential scanning fluorimetry, uHTS | Glutamate receptor ionotropic, NMDA 3A (GRIN3A) ligand-binding domain | NR3A LBD differential scanning fluorimetry, Tm shift; 0% = protein alone, 100% = glycine-bound protein | Tm shift relative to glycine control, % at 25 µM | actives 2.5% (n = 340,000) | AID 1259313, 2017;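 active = melting temperature shift of at least 10% of the positive control shift, at one fixed dose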
# EBI2 antag: EBI2 receptor antagonists, beta-arrestin recruitment, primary screen, cell-based, luminescence, 7a,25-OHC stimulation, uHTS; 7a,25-OHC stimulated; inhibition, % at 5 µM; actives 0.81% (n = 360,000); AID 651636, 2012; in the data active = inhibition above about 38%;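 note: enzyme fragment complementation signal reports receptor beta-arrestin coupling in cells; 0% = agonist plus DMSO wells and 100% = wells without agonist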
# Target sequence (P32249 whole entry, looked up, the tested form may be a part): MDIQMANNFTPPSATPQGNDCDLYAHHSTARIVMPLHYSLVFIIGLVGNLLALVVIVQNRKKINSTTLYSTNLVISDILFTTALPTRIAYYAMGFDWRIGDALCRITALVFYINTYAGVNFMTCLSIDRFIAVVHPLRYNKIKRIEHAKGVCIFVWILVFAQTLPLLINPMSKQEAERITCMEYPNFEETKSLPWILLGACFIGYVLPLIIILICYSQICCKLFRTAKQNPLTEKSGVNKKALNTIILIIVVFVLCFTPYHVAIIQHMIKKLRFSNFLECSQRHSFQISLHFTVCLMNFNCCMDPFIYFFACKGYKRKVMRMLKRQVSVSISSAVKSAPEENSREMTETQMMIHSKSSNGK
# Active calls of the source: *; x = not tested or not shown. Only some compounds are listed: those with a hit (about 4.4% of all), similar ones and a draw of the others.
SMILES,MPTP block,SENP1 inh,NR3A LBD binder,EBI2 antag
Cc1cc(N/N=C/c2ccc(O)c(C)c2O)nc(-c2ccccc2O)n1,4.4,-1.4,32.0*,-11.3
CNC(=O)c1ccccc1S(=O)(=O)c1ccccc1C#N,-1.8,-0.6,10.8*,-11.2
CCOC(=O)c1c(C)[nH]c(C(=O)OCC(=O)Nc2sccc2C(N)=O)c1C,-0.6,-12.6,28.6*,-33.3
COc1ccc2nc(N3CCN(C(=O)c4ccc5ncsc5c4)CC3)sc2c1,-0.8,-2.4,-4.5,19.8
CCn1c2ccccc2n2c(=O)c(=O)n(CC(=O)Nc3ccc(C(C)C)cc3)nc12,1.9,-24.2,12.9*,19.7
O=[N+]([O-])c1ccc(-c2nc(Nc3ccc(O)cc3)c3ccccc3n2)cc1,4.4,2.6,22.9*,13.6
O=c1cc(-c2ccc(O)cc2)oc2c(-c3c(O)cc(O)c4c(=O)cc(-c5ccc(O)cc5)oc34)c(O)cc(O)c12,7.5,-1.8,21.4*,-6.9
COc1ccc2[nH]c(C)c(CCNc3ccc(C(F)(F)F)cc3[N+](=O)[O-])c2c1,0.5,2.7,19.1*,16.3
O=C(O)CCC(=O)OC1CC2CCC1C2 (stereo not drawn),0.2,-0.4,-0.3,-13.8
COc1cccc(CNC(=O)c2ccccc2NC(=O)C2=C(C)OCCS2)c1OC,0.9,-2.2,112.0*,-1.8
CCOC(=O)NC(=S)Nc1ccc(C(C)(C)C)cc1Br,-2.4,1.9,18.3*,-3.2
CS(=O)(=O)c1ccc2nc(NC(=O)c3cccc(NS(=O)(=O)c4ccc(F)c(F)c4)c3)sc2c1,44.5,-6.7,26.1*,5.2
COc1ccc(NC(=O)Nc2ccc(Br)c(C)c2)cc1,35.6,1.0,25.2*,7.4
c1ccc(C(c2ccccc2)c2nc(-c3cccnc3)no2)cc1,0.3,1.4,15.7*,5.3
O=C(O)CN1C(=O)/C(=C\c2cccc(OCc3ccc(F)cc3)c2)SC1=S,2.4,4.0,8.6,3.6
O=C1OCCN1C(=O)[C@H]1[C@H](c2ccccc2)C(c2cccc(Cl)c2)=NN1c1ccc(Br)cc1,0.7,-27.6,7.2,-0.5
CCCNC(=O)C1(O)c2cc(Br)ccc2NC(=O)N1c1ccc(Cl)cc1 (stereo not drawn),-0.4,1.1,0.0,4.3
CCOc1ccc(-c2c(C(=O)N/N=C/c3ccsc3)nnn2-c2nonc2N)cc1,-2.2,-0.2,12.7*,9.5
COc1cccc2cc(-c3nnc(SCC(=O)Nc4cc(C(F)(F)F)ccc4Cl)n3N)oc12,3.2,-0.2,11.2*,22.3
Cn1c(=O)c2c(ncn2CC(=O)N2CCN(c3ccc([N+](=O)[O-])cc3)CC2)n(C)c1=O,6.3,-0.9,18.0*,-4.1
COC(=O)c1ccc(NC(=S)Nc2ccc(O)cc2)cc1,1.7,6.4,20.2*,-7.0
O=C(CSc1ncc(-c2ccc(F)cc2)[nH]1)Nc1cccc(O)c1,0.4,2.8,16.4*,-5.1
O=C(Nc1cccc(NC(=O)c2ccc(-c3ccc(Br)cc3)o2)c1)c1ccccc1,-3.2,1.4,-8.3,13.6
CCOc1ccccc1N1CCN(S(=O)(=O)c2cc(C)ccc2OC)CC1,0.0,-0.3,37.2*,0.6
Fc1ccc(F)c(C2=NNC(=Nc3ccccc3F)SC2)c1,-0.2,-1.0,1.0,21.5
SMILES,MPTP block,SENP1 inh,NR3A LBD binder,EBI2 antag
COc1ccccc1N1CCN(C(=O)Nc2ccc(F)c(Cl)c2)CC1,3.9,-0.4,-2.7,12.6
COc1cc(C(=O)N/N=C/c2cccc(Oc3ccccc3)c2)ccc1O,-0.3,2.5,11.2*,4.5
Fc1ccccc1-c1nc(-c2ccc(Cl)cc2)no1,-2.0,0.2,21.4*,3.2
O=C(N/N=C/c1c[nH]c2c1ccc1ccccc12)c1ccc([N+](=O)[O-])cc1,-0.1,5.3,39.1*,-16.3
COc1ccc(NC(=O)/C(Cl)=C(/Cl)S(=O)(=O)Cc2ccccc2)cn1,-5.4,-0.6,2.6,60.9*
C[C@@H]1CN([C@H](C)CO)C(=O)CCCn2cc(nn2)CO[C@H]1CN(C)C(=O)Nc1ccc2c(c1)OCO2,1.3,0.6,x,-5.1
CCCCOc1ccc(OCCCC)c2c1NC1(N2)C(=O)N(C(C)=O)c2ccccc21,4.3,45.0*,13.1*,21.4
Cc1cc(OCC(=O)NNC(=O)CCc2ccccc2)ccc1Br,-0.8,0.5,-4.3,22.6
Cc1ccccc1NC(=S)NCc1ccco1,-0.2,-0.9,-1.1,-3.9
Cn1c(CCCOc2ccc(Cl)cc2Cl)nnc1SCC(=O)Nc1ccc(F)c(Cl)c1,4.7,1.2,23.8*,-0.8
COC(=O)COc1ccc(S(=O)(=O)Nc2cc([N+](=O)[O-])ccc2C)cc1,-1.4,1.2,-1.7,-11.3
O=C(O)c1cc(NC(=O)c2cccc(C(=O)Nc3cc(C(=O)O)cc(C(=O)O)c3)c2)cc(C(=O)O)c1,-0.9,3.6,1.8,-5.9
Cc1c(CCOC(=O)C23CC4CC(CC(C4)C2)C3)sc[n+]1CC#N,1.1,1.5,-1.3,-4.6
Cc1nn(-c2ccccc2)c(Cl)c1/C=N/O,1.0,1.9,0.4,-10.7
O=C(NCCc1ccccc1)c1ccccc1C(=O)NCCc1ccccc1,1.8,2.7,1.1,-5.8
Cc1cc(C(=O)OCC(=O)Nc2ccccc2[N+](=O)[O-])c2ccccc2n1,-0.9,2.7,7.7,-10.5
Cc1ccc(CC(=O)NNC(=O)c2ccncc2)cc1C,-1.9,0.1,0.4,-8.3
CC(C)(O)C#Cc1ccc(CNC[C@H]2O[C@@H](n3cnc4c(N)ncnc43)[C@H](O)[C@@H]2O)s1,2.0,-0.6,12.7*,-6.9
CC1CCc2cc(F)ccc2N1C(=O)CSc1nnc2c(n1)[nH]c1ccc(F)cc12 (stereo not drawn),13.7,1.2,24.4*,13.9
Fc1cccc(F)c1-c1nc(-c2ccncc2)no1,0.1,2.4,0.9,-3.0
CCC(=O)[C@@]1(C)[C@H](C)C[C@H]2[C@@H]3CCC4=CC(=O)C=C[C@]4(C)[C@H]3[C@@H](O)C[C@@]21C,-1.4,-2.4,0.6,3.6
CNC(=S)N(Cc1ccc(OC)cc1)C1CC(=O)N(c2ccc(OC)cc2)C1=O (stereo not drawn),-1.3,0.4,18.3*,1.5
CCc1cccc(CC)c1NC(=O)COC(=O)c1cccc(S(=O)(=O)N2CCc3ccccc3C2)c1,-1.9,0.1,-2.4,-15.6
N/C(=N/O)c1ccccc1N1CCC(Cc2ccccc2)CC1,4.1,-0.6,-2.5,5.1
Cc1c(Nc2ccc(C=O)cc2)c(=O)n(-c2ccccc2)n1C,0.2,26.6,-0.6,-0.6

# Screening results from PubChem.
